In brackets after ≈: the same amount, converted by molar mass. Activity calls are given as the source filed them. The rule behind the calls is not given here.
How the values were obtained:
HeLa [1] = experiment: Antiproliferative activity against human HeLa cells at 20 uM after 24 hrs by sulforhodamine B assay; format: functional
Outline: (§1)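 HeLa cells grown in Eagle's MEM with 10% FBS at 37 °C under 5% CO2. Seeded at 1 × 10⁵ cells/mL and medium replaced after 24 h. Compounds added from DMSO stocks (final DMSO below 0.1%; DMSO vehicle as control) for one cell cycle (24 h). Cells stained with 0.4% sulforhodamine B and protein-bound dye read at 560 nm.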

HeLa [2] = experiment: Antiproliferative activity against human HeLa cells at 5 uM after 24 hrs by sulforhodamine B assay; format: functional; outline: as §1
HeLa [3] = experiment: Antiproliferative activity against human HeLa cells at 1 uM after 24 hrs by sulforhodamine B assay; format: functional; outline: as §1
Candida albicans = experiment: Antifungal activity against Candida albicans after 48 hrs by micro broth dilution method; format: functional
Outline: (§2)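 Micro broth dilution per NCCLS in RPMI 1640 buffered with MOPS. Inoculum 1-5 × 10³ cells/mL. Plates kept in a moist chamber at 35 °C. Absorbance read at 492 nm after 48 h (C. albicans, C. parapsilosis), 72 h (A. fumigatus, S. schenckii, C. neoformans) or 96 h (T. mentagrophytes). MIC taken as 90% growth inhibition versus control.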

Cryptococcus neoformans = experiment: Antifungal activity against Cryptococcus neoformans after 72 hrs by micro broth dilution method; format: functional; outline: as §2
Sporothrix schenckii = experiment: Antifungal activity against Sporothrix schenckii after 72 hrs by micro broth dilution method; format: functional; outline: as §2
[4] = test system: Trichophyton mentagrophytes; experiment: Antifungal activity against Trichophyton mentagrophytes after 96 hrs by micro broth dilution method; format: functional; outline: as §2
Aspergillus fumigatus = experiment: Antifungal activity against Aspergillus fumigatus after 72 hrs by micro broth dilution method; format: functional; outline: as §2
Candida parapsilosis = experiment: Antifungal activity against Candida parapsilosis ATCC 22019 after 48 hrs by micro broth dilution method; format: functional; details: Lodderomyces parapsilosis, ATCC 22019, 48 h; outline: as §2
HeLa [5] = experiment: Induction of apoptosis in human HeLa cells at 5 uM after 24 hrs by annexin 5-propidium iodide staining mathod; format: functional, cell-based
Outline: (§3)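 HeLa cells grown on coverslips at 5 × 10⁴ cells/mL and incubated 24 h with 5 µM compound. Stained with FITC-Annexin V (early apoptosis) and propidium iodide (late apoptosis/necrosis) using a kit. Imaged by DIC for morphology and by fluorescence.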

HeLa [6] = experiment: Induction of apoptosis in human HeLa cells assessed as morphological changes at 5 uM after 24 hrs by differential interference contrast microscopy; format: functional, cell-based; outline: as §3
HeLa [7] = experiment: Induction of apoptosis in human HeLa cells assessed as cell population at mitosis at 5 uM after 24 hrs; format: functional
Outline: (§4)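 HeLa cells grown on coverslips and exposed 24 h to compound (5, 10, 20 µM or none). Microtubules stained with mouse anti-α-tubulin and FITC anti-mouse IgG, chromosomes with DAPI. Mitotic cells scored by fluorescence microscopy.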

HeLa [8] = experiment: Induction of apoptosis in human HeLa cells assessed as cell population at mitosis at 10 uM after 24 hrs; format: functional; outline: as §4
HeLa [9] = experiment: Induction of apoptosis in human HeLa cells assessed as cell population at mitosis at 20 uM after 24 hrs; format: functional; outline: as §4
HeLa [10] = experiment: Induction of apoptosis in human HeLa cells assessed as blockade of cell cycle progression at mitosis after 24 hrs; format: functional, cell-based; outline: as §4
HeLa [11] = experiment: Antiproliferative activity against human HeLa cells at 34 uM after 24 hrs by sulforhodamine B assay; format: functional

| Molecule | inhibition at 20 µM (HeLa [1]) [%] | inhibition at 5 µM (HeLa [2]) [%] | inhibition at 1 µM (HeLa [3]) [%] | MIC (Candida albicans) [µg/mL] | MIC (Cryptococcus neoformans) [µg/mL] | MIC (Sporothrix schenckii) [µg/mL] | MIC [4] [µg/mL] | MIC (Aspergillus fumigatus) [µg/mL] | MIC (Candida parapsilosis) [µg/mL] | Activity (HeLa [5]) | Activity (HeLa [6]) | Activity (HeLa [7]) [%] | Activity (HeLa [8]) [%] | Activity (HeLa [9]) [%] | Activity (HeLa [10]) | inhibition at 34 µM (HeLa [11]) [%] |
| --- | --- | --- | --- | --- | --- | --- | --- | --- | --- | --- | --- | --- | --- | --- | --- | --- |
| O=c1c2[nH]c3ccccc3sc=2c(=O)c2ccccc12 | 42 | 6.5 | 5.5 | > 50 | > 50 | 50 (≈ 179 µM) | > 50 | > 50 | > 50 |  |  |  |  |  |  |  |
| O=C1C(Cl)=C(Sc2cccc3ccccc23)C(=O)c2ccccc21 | 69 | 22 | 0 | 50 (≈ 143 µM) | 50 (≈ 143 µM) | 6.25 (≈ 17.8 µM) | 6.25 (≈ 17.8 µM) | 50 (≈ 143 µM) | 50 (≈ 143 µM) |  |  |  |  |  |  |  |
| COc1cccc(SC2=C(Sc3cccc(OC)c3)C(=O)c3ccccc3C2=O)c1 | 100 | 76 | 64 | > 50 | > 50 | > 50 | 50 (≈ 115 µM) | > 50 | > 50 | Active | Active | 3.5 | 3.8 | 4.2 |  |  |
| O=c1c2[nH]c3ccc4ccccc4c3sc=2c(=O)c2ccccc12 | 42 | 19 | 12 | > 50 | > 50 | 50 (≈ 152 µM) | > 50 | > 50 | > 50 |  |  |  |  |  |  |  |
| O=C1C(Sc2ccccc2)=C(Sc2ccccc2)C(=O)c2ccccc21 | 100 | 60 | 51 | > 50 | > 50 | 50 (≈ 134 µM) | > 50 | > 50 | > 50 | Active | Active |  |  |  | inactive |  |
| OC(Cn1cncn1)(Cn1cncn1)c1ccc(F)cc1F [FLUCONAZOLE] |  |  |  | 1 (≈ 3.27 µM) | 1 (≈ 3.27 µM) | 2 (≈ 6.53 µM) | 0.5 (≈ 1.63 µM) | 2 (≈ 6.53 µM) | 2 (≈ 6.53 µM) |  |  |  |  |  |  |  |
| COc1ccc2[nH]c3c(=O)c4ccccc4c(=O)c=3sc2c1 | 77 | 20 | 8.5 | > 50 | > 50 | > 50 | 50 (≈ 162 µM) | > 50 | > 50 |  |  |  |  |  |  |  |
| O=C1C(Sc2cccc3ccccc23)=C(Sc2cccc3ccccc23)C(=O)c2ccccc21 | 46 | 30 | 22 | > 50 | > 50 | > 50 | > 50 | > 50 | > 50 |  |  |  |  |  |  |  |
| O=C1C(Cl)=C(Sc2ccccc2)C(=O)c2ccccc21 | 73 | 29 | 15 | 6.25 (≈ 20.8 µM) | 6.25 (≈ 20.8 µM) | 1.56 (≈ 5.19 µM) | 1.56 (≈ 5.19 µM) | 12.5 (≈ 41.6 µM) | 6.25 (≈ 20.8 µM) |  |  |  |  |  |  |  |
| COc1ccc2c(c1OC)C(=O)O[C@@H]2[C@H]1c2c(cc3c(c2OC)OCO3)CCN1C [NOSCAPINE] |  |  |  |  |  |  |  |  |  |  |  |  |  |  |  | 50 |
| Clc1ccc(COC(Cn2ccnc2)c2ccc(Cl)cc2Cl)c(Cl)c1 (stereo not given) [MICONAZOLE] |  |  |  | 25 (≈ 60.1 µM) | 12.5 (≈ 30 µM) |  | < 0.78 | 12.5 (≈ 30 µM) |  |  |  |  |  |  |  |  |
| COc1cccc(SC2=C(Cl)C(=O)c3ccccc3C2=O)c1 | 74 | 48 | 39 | 25 (≈ 75.6 µM) | 25 (≈ 75.6 µM) | 3.12 (≈ 9.43 µM) | 3.12 (≈ 9.43 µM) | 25 (≈ 75.6 µM) | 25 (≈ 75.6 µM) |  |  |  |  |  |  |  |
| O=C1C(Cl)=C(Cl)C(=O)c2ccccc21 [Dichlon] | 49 | 43 | 28 | 0.78 (≈ 3.44 µM) | 3.12 (≈ 13.7 µM) | 0.78 (≈ 3.44 µM) | 1.56 (≈ 6.87 µM) | 1.56 (≈ 6.87 µM) | 1.56 (≈ 6.87 µM) |  |  |  |  |  |  |  |
| NYSTATIN |  |  |  | 7.8 | 3.5 | 13.2 |  |  |  |  |  |  |  |  |  |  |
| C[C@@H]1[C@H](O)[C@@H](C)/C=C/C=C/C=C/C=C/C=C/C=C/C=C/[C@H](O[C@@H]2O[C@H](C)[C@@H](O)[C@H](N)[C@@H]2O)C[C@@H]2O[C@](O)(C[C@@H](O)C[C@@H](O)[C@H](O)CC[C@@H](O)C[C@@H](O)CC(=O)O[C@H]1C)C[C@H](O)[C@H]2C(=O)O [AMPHOTERICIN B] |  |  |  | 0.39 (≈ 0.422 µM) | 0.78 (≈ 0.844 µM) |  | 1.56 (≈ 1.69 µM) |  |  |  |  |  |  |  |  |  |

Reference: ChEMBL document CHEMBL1138562, “2,3-Disubstituted-1,4-naphthoquinones, 12H-benzo[b]phenothiazine-6,11-diones and related compounds: synthesis and biological evaluation as potential antiproliferative and antifungal agents” (2009)
